In ChEMBL document CHEMBL1140086, “Targeting the ribose and phosphate binding site of p38 mitogen-activated protein (MAP) kinase: synthesis and biological testing of 2-alkylsulfanyl-, 4(5)-aryl-, 5(4)-heteroaryl-substituted imidazoles” (J Med Chem, 2008):

Key:
[1] = target: Mitogen-activated protein kinase 14 (Homo sapiens, UniProt Q16539); assay: Inhibition of p38alpha
Blood = assay: Inhibition of LPS-stimulated TNFalpha release in human whole blood by ELISA; assay type: functional, tissue-based
Summary of the method: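 Fresh human whole blood diluted with FBS; compound dilutions added, 15 min preincubation (5% CO2), then LPS stimulation; basal wells received DPBS-gentamicin. […] Tests in duplicate except where otherwise stated.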

Mitogen-activated protein kinase 14, sequence (Q16539 whole entry): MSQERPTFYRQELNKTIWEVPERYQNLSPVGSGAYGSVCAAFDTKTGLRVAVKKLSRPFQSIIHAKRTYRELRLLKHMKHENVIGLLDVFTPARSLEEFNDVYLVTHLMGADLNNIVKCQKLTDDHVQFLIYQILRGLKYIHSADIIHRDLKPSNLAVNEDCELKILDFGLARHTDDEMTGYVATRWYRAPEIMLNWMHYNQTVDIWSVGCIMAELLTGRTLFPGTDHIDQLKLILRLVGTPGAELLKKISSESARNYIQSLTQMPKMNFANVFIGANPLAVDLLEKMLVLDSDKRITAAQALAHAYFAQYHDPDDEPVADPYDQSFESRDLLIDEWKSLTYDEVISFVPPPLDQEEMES

SMILES | IC50 [1] [nM] | IC50 (Blood) [nM]
OCCSc1nc(-c2ccc(F)cc2)c(-c2ccncc2)[nH]1 | 184 | 4210
CC(C)Nc1cc(-c2[nH]c(SCC(O)CO)nc2-c2ccc(F)cc2)ccn1 (stereo not given) | 3 | 126
OCCCSc1nc(-c2ccc(F)cc2)c(-c2ccncc2)[nH]1 | 215 | 6690
OCC(O)CSc1nc(-c2ccc(F)cc2)c(-c2ccnc(NC3CCOCC3)c2)[nH]1 (stereo not given) | 3 | 131
CC(C)C(C)Nc1cc(-c2[nH]c(SC[C@H](O)CO)nc2-c2ccc(F)cc2)ccn1 (stereo not given in full) | 18 | 167
CC(C)C(C)Nc1cc(-c2[nH]c(SCC(O)CO)nc2-c2ccc(F)cc2)ccn1 (stereo not given) | 15 | 183
CC(C)Nc1cc(-c2[nH]c(SC[C@@H](O)CO)nc2-c2ccc(F)cc2)ccn1 | 3 | 123
CC(Nc1cc(-c2[nH]c(SCC(O)CO)nc2-c2ccc(F)cc2)ccn1)c1ccccc1 (stereo not given) | 41 | 936
OCC(O)CSc1nc(-c2ccc(F)cc2)c(-c2ccnc(NCc3ccccc3)c2)[nH]1 (stereo not given) |  | 2670
CC(C)C(C)Nc1cc(-c2[nH]c(SCCCO)nc2-c2ccc(F)cc2)ccn1 (stereo not given) | 12 | 145
CC(C)C(C)Nc1cc(-c2[nH]c(SC[C@@H](O)CO)nc2-c2ccc(F)cc2)ccn1 (stereo not given in full) | 10 | 139
Cn1c(SCC(O)CO)nc(-c2ccc(F)cc2)c1-c1ccncc1 (stereo not given) | 1220 | 
CC(C)CNc1cc(-c2[nH]c(SCC(O)CO)nc2-c2ccc(F)cc2)ccn1 (stereo not given) |  | 168
CSc1nc(-c2ccc(F)cc2)c(-c2ccnc(NC3CCOCC3)c2)[nH]1 |  | 201
OCCSc1nc(-c2ccc(F)cc2)c(-c2ccnc(N[C@H]3CC[C@H](O)CC3)c2)[nH]1 |  | 157
COC(=O)CSc1nc(-c2ccc(F)cc2)c(-c2ccnc(NC(C)c3ccccc3)c2)[nH]1 (stereo not given) | 36 | 45500

SMILES | IC50 [1] [nM] | IC50 (Blood) [nM]
COC(=O)CSc1nc(-c2ccc(F)cc2)c(-c2ccnc(NC(C)C(C)C)c2)[nH]1 (stereo not given) | 19 | 8940
OCCSc1nc(-c2ccc(F)cc2)c(-c2ccnc(NC3CCOCC3)c2)[nH]1 | 2 | 80
CCOP(=O)(CSc1nc(-c2ccc(F)cc2)c(-c2ccnc(NC(C)c3ccccc3)c2)[nH]1)OCC (stereo not given) |  | 19400
COC(=O)CSc1nc(-c2ccc(F)cc2)c(-c2ccncc2)[nH]1 | 158 | 31900
OCC(O)CSc1nc(-c2ccc(F)cc2)c(-c2ccncc2)[nH]1 (stereo not given) | 392 | 3380
COC(=O)CCCSc1nc(-c2ccc(F)cc2)c(-c2ccncc2)[nH]1 | 487 | 31900
CC(C)Nc1cc(-c2[nH]c(SC[C@H](O)CO)nc2-c2ccc(F)cc2)ccn1 | 6 | 180
CCNc1cc(-c2[nH]c(SCC(O)CO)nc2-c2ccc(F)cc2)ccn1 (stereo not given) | 27 | 777
CNc1cc(-c2[nH]c(SCC(O)CO)nc2-c2ccc(F)cc2)ccn1 (stereo not given) | 102 | 5720
CCC(C)Nc1cc(-c2[nH]c(SCC(O)CO)nc2-c2ccc(F)cc2)ccn1 (stereo not given) | 5 | 156
CCOC(=O)C(Sc1nc(-c2ccc(F)cc2)c(-c2ccncc2)[nH]1)C(=O)OCC | 2240 | 25400
CC(C)Nc1cc(-c2[nH]c(SCCO)nc2-c2ccc(F)cc2)ccn1 |  | 129
COC(=O)CSc1nc(-c2ccc(F)cc2)c(-c2ccnc(NC(C)C)c2)[nH]1 | 4 | 12800
CC(Nc1cc(-c2[nH]c(SCC(=O)O)nc2-c2ccc(F)cc2)ccn1)c1ccccc1 (stereo not given) | 37 | 65700
CC(C)C(C)Nc1cc(-c2[nH]c(SCCO)nc2-c2ccc(F)cc2)ccn1 (stereo not given) | 11 | 37
